Measured values taken from ChEMBL document CHEMBL4138258 (ACS Med Chem Lett, 2017).
pEC50, pIC50: −log10 of the molar value. In brackets after ≈: the same amount, converted by molar mass. Activity calls are given as the source filed them.

Experiments:
Rattus norvegicus [1] = assay: Analgesic activity in Sprague-Dawley rat MIA-induced osteoarthritic pain model assessed as increase in paw withdrawal threshold at 3 mg/kg, ip by von Frey filaments assay; assay type: functional, organism-based
Method in brief: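 Rat MIA osteoarthritis pain model, with analgesia read as von Frey paw withdrawal threshold. In blocking runs, 3 mg/kg IP agonist was combined with the CB2 antagonist AR401733 (10 mg/kg PO) or the CB1 antagonist rimonabant (10 mg/kg PO).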

Rattus norvegicus [2] = assay: Toxicity in Sprague-Dawley rat MIA-induced osteoarthritic pain model assessed as induction of tachyphylaxis at 10 mg/kg, ip administered twice daily for 5 days measured 1 hr post dose at 1 day interval for 5 days during compound dosing; assay type: organism-based; conditions: in vivo
Method in brief: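 MIA-treated rats were dosed IP twice daily for 5 days. Reversal of hypersensitivity was measured by von Frey paw withdrawal threshold 1 h after the morning dose on days 1, 3 and 5. Morphine was given on the same regimen for comparison.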

Rattus norvegicus [3] = assay: Acute toxicity in Sprague-Dawley rat assessed as histopathological abnormalities at 30 to 300 mg/kg, po administered for 14 days measured during compound dosing; assay type: organism-based; conditions: in vivo, 336 h
[4] = molecular target: T1, Voltage-gated inwardly rectifying potassium channel KCNH2 (Homo sapiens, UniProt Q12809); assay: Inhibition of [3H]-astemizole binding to human ERG
[5] = molecular target: T1, Voltage-gated inwardly rectifying potassium channel KCNH2; assay: Inhibition of human ERG by patch-clamp method
[6] = Protein binding in mouse plasma assessed as unbound fraction; assay type: ADME, cell-free
Cytochrome P450 2C19 = Cytochrome P450 2C19 (Homo sapiens, UniProt P33261); assay: Inhibition of CYP2C19 (unknown origin); assay type: ADME
Rattus norvegicus [7] = assay: Analgesic activity in Sprague-Dawley rat MIA-induced osteoarthritic pain model assessed as increase in paw withdrawal threshold at 3 mg/kg, po after 1 hr in presence of CB2 antagonist […] by von Frey filaments assay; assay type: functional, organism-based
Cytochrome P450 2D6 = Cytochrome P450 2D6 (Homo sapiens, UniProt P10635); assay: Inhibition of CYP2D6 (unknown origin); assay type: ADME
[8] = Protein binding in monkey plasma assessed as unbound fraction; assay type: ADME, cell-free, Macaca mulatta; conditions: rhesus monkey
Cytochrome P450 2C9 = Cytochrome P450 2C9 (Homo sapiens, UniProt P11712); assay: Inhibition of CYP2C9 (unknown origin); assay type: ADME
Rattus norvegicus [9] = assay: Analgesic activity in Sprague-Dawley rat MIA-induced osteoarthritic pain model assessed as increase in paw withdrawal threshold at 3 mg/kg, po after 1 hr in presence of CB1 antagonist rimonabant by von Frey filaments assay; assay type: functional, organism-based
[10] = Half life in mouse liver microsomes; assay type: ADME, microsome
Rattus norvegicus [11] = assay: Analgesic activity in po dosed Sprague-Dawley rat MIA-induced osteoarthritic pain model assessed as increase in paw withdrawal threshold after 1 hr by von Frey filaments assay; assay type: functional
Method in brief: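 Von Frey paw withdrawal thresholds were read 1 h post-dose to assess late-phase hypersensitivity. ED50 was derived from the dose-response.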

Rattus norvegicus [12] = assay: Analgesic activity in Sprague-Dawley rat MIA-induced osteoarthritic pain model assessed as increase in paw withdrawal threshold at 3 mg/kg, po after 1 hr in presence of CB2 antagonist SR144528 by von Frey filaments assay; assay type: functional, organism-based
[13] = Aqueous solubility of the compound at pH 2 to 7 using solid samples; assay type: physicochemical; conditions: aqueous solution
Rattus norvegicus [14] = assay: Acute toxicity in Sprague-Dawley rat assessed as hematological changes at 30 to 300 mg/kg, po administered for 14 days measured during compound dosing; assay type: organism-based; conditions: in vivo, 336 h
Rattus norvegicus [15] = assay: Toxicity in Sprague-Dawley rat assessed as change in core body temperature up to 100 mg/kg, po measured after 60 mins by rectal probe method; assay type: organism-based; conditions: in vivo, 1 h
HepG2 = assay: Cytotoxicity against human HepG2 cells up to 1000 uM; assay type: cell-based
Method in brief: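 Essential Cell Function panel in live HepG2 cells, measuring several cellular parameters.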

[16] = Protein binding in human plasma assessed as unbound fraction; assay type: ADME, cell-free
[17] = Ratio of drug level in brain to plasma in Sprague-Dawley rat at 3 mg/kg, po measured after 2 hrs; assay type: ADME, organism-based; conditions: brain and plasma, read-out: BPR
Salmonella typhimurium [18] = assay: Mutagenicity in Salmonella typhimurium in presence of liver S9 fraction by Ames test; assay type: toxicity, organism-based; conditions: salmonella enterica subsp. enterica serovar typhimurium
[19] = Stability of the compound; assay type: physicochemical
Rattus norvegicus [20] = assay: Acute toxicity in Sprague-Dawley rat assessed as lethargy at 300 mg/kg, po administered for 14 days measured on day 2 to 14 during compound dosing; assay type: organism-based; conditions: in vivo, 336 h
Method in brief: (§1)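 Male and female Sprague-Dawley rats in a 14-day dose-range-finding toxicity study with oral dose groups of 0, 30, 100 and 300 mg/kg. Animals were watched for clinical signs such as lethargy over the dosing period.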

Rattus norvegicus [21] = assay: Inhibition of paw withdrawal threshold in Sprague-Dawley rat MIA-induced osteoarthritic pain model at 10 mg/kg, po measured up to 4 hrs; assay type: organism-based; conditions: in vivo
Cytochrome P450 3A4 = Cytochrome P450 3A4 (Homo sapiens, UniProt P08684); assay: Inhibition of CYP3A4 (unknown origin); assay type: ADME
[22] = molecular target: T2, Cannabinoid receptor 2 (Rattus norvegicus) (UniProt Q9QZN9); assay: Agonist activity at recombinant rat CB2 receptor expressed in HEK293 cells assessed as increase in beta arrestin recruitment measured after 2 to 3 hrs by PathHunter assay relative to CP55940; assay type: functional, cell-based
T2 sequence (whole entry): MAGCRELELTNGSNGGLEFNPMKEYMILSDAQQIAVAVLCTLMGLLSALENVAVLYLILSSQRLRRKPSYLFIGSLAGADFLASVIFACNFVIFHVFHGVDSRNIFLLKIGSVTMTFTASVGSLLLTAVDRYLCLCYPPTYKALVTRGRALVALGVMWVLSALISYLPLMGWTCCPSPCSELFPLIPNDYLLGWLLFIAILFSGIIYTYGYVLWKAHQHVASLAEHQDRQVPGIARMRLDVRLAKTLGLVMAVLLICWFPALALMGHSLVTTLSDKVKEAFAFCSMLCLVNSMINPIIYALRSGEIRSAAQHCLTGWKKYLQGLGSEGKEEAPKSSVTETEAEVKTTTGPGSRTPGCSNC
Method in brief: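 Beta-arrestin recruitment EC50 is the mean of three or more independent experiments (logSD < 0.4). Intrinsic activity (Emax) is expressed relative to CP-55,940 set at 100.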

[23] = Protein binding in rat plasma assessed as unbound fraction; assay type: ADME, cell-free
[24] = Half life in rat liver microsomes; assay type: ADME, microsome
Cannabinoid receptor 1 = Cannabinoid receptor 1 (Rattus norvegicus, UniProt P20272); assay: Agonist activity at recombinant rat CB1 receptor expressed in HEK293 cells assessed as increase in beta arrestin recruitment measured after 2 to 3 hrs by PathHunter assay; assay type: functional, cell-based
Cytochrome P450 1A2 = molecular target: T3, Cytochrome P450 1A2 (Homo sapiens, UniProt P05177); assay: Inhibition of CYP1A2 (unknown origin); assay type: ADME
T3 sequence (P05177 whole entry): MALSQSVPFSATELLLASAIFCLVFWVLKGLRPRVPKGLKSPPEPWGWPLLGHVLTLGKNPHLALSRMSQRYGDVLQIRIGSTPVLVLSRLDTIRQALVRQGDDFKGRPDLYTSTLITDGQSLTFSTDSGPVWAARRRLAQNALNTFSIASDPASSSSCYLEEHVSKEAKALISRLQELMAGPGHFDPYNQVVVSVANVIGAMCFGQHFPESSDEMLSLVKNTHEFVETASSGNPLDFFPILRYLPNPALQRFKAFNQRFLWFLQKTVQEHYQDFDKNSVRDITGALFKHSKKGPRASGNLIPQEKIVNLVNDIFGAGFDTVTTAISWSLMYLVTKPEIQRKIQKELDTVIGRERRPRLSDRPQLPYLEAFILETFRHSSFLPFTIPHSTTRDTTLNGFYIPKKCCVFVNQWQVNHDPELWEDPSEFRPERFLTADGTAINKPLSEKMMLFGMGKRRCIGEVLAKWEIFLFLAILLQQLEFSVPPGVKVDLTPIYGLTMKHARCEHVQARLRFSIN

Rattus norvegicus [25] = assay: Analgesic activity in Sprague-Dawley rat MIA-induced osteoarthritic pain model assessed as increase in paw withdrawal threshold at 3 mg/kg, ip administered twice daily for 5 days measured 1 hr post dose at 1 day interval for 5 days during compound dosing; assay type: functional, organism-based
Method in brief: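 Rats with MIA-induced late-phase hypersensitivity were dosed IP twice daily for 5 days. Von Frey paw withdrawal thresholds were measured 1 h after the morning dose on days 1, 3 and 5.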

Cannabinoid receptor 2 [26] = molecular target: T4, Cannabinoid receptor 2 (Rattus norvegicus, UniProt Q9QZN9); assay: Agonist activity at recombinant rat CB2 receptor expressed in HEK293 cells assessed as increase in beta arrestin recruitment measured after 2 to 3 hrs by PathHunter assay; assay type: functional, cell-based
T4 sequence (Q9QZN9 whole entry): T2 sequence (whole entry)

Salmonella typhimurium [27] = assay: Mutagenicity in Salmonella typhimurium in absence of liver S9 fraction by Ames test; assay type: toxicity, organism-based; conditions: salmonella enterica subsp. enterica serovar typhimurium
[28] = molecular target: T2, Cannabinoid receptor 2 (Rattus norvegicus); assay: Induction of recombinant HA-tagged rat CB2 receptor internalization expressed in CHOK1 cells at 10 uM measured after 1 hr by time-resolved flow cytometry relative to CP55940; assay type: functional, cell-based
Rattus norvegicus [29] = assay: Acute toxicity in Sprague-Dawley rat assessed as lethargy at 300 mg/kg, po administered for 14 days measured on day 1 during compound dosing; assay type: organism-based; conditions: in vivo, 336 h; method in brief: as §1
Rattus norvegicus [30] = assay: Analgesic activity in Sprague-Dawley rat MIA-induced osteoarthritic pain model assessed as increase in paw withdrawal threshold at 3 mg/kg, po after 1 hr in presence of CB2 inverse agonist AR401733 by von Frey filaments assay; assay type: functional, organism-based
[31] = Protein binding in dog plasma assessed as unbound fraction; assay type: ADME, cell-free, Canis lupus familiaris
[32] = Half life in human liver microsomes; assay type: ADME, microsome
Cannabinoid receptor 2 [33] = molecular target: Cannabinoid receptor 2 (Homo sapiens, UniProt P34972); assay: Agonist activity at recombinant human CB2 receptor expressed in HEK293 cells assessed as increase in beta arrestin recruitment measured after 2 to 3 hrs by PathHunter assay relative to CP55940; assay type: functional, cell-based
Sequence of Cannabinoid receptor 2 (Homo sapiens, UniProt P34972) (P34972 whole entry): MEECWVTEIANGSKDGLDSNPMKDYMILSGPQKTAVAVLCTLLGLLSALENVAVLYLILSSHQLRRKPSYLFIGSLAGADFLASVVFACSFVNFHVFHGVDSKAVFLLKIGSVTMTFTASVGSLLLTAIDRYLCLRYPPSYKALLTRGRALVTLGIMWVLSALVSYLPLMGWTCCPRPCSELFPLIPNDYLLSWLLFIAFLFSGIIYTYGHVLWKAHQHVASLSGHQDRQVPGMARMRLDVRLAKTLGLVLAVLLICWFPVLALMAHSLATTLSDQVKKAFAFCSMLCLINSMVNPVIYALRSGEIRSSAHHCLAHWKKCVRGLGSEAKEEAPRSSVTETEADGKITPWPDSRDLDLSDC

T1 sequence (Q12809 whole entry): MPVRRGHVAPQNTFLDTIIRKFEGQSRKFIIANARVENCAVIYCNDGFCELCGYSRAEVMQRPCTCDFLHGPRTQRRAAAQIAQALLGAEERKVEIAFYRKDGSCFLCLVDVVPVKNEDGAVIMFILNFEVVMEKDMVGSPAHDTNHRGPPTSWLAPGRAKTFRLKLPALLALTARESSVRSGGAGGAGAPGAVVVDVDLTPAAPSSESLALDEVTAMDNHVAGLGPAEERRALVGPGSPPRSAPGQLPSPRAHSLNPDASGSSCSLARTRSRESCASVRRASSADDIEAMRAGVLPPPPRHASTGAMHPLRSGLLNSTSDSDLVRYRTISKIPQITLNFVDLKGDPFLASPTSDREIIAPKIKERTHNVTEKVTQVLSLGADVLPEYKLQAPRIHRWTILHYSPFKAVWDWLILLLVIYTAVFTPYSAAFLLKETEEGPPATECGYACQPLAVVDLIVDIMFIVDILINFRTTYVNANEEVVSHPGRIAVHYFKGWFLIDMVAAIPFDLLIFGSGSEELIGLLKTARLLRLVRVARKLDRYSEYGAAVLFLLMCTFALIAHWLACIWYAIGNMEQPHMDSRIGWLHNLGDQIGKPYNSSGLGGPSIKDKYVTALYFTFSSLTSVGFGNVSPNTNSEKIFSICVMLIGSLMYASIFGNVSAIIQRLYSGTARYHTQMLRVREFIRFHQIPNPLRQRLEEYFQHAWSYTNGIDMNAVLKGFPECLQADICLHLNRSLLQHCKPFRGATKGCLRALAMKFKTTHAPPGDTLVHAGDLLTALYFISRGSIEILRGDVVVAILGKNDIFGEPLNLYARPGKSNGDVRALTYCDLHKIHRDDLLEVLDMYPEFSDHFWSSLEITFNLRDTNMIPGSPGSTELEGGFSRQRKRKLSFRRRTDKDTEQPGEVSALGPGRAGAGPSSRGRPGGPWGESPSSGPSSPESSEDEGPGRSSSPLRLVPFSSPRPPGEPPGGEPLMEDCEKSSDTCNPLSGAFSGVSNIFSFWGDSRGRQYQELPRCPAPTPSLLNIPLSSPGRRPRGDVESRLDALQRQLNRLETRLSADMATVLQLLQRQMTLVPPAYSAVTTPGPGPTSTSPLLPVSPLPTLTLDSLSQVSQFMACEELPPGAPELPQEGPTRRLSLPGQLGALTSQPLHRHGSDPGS
Sequence of Cannabinoid receptor 1 (P20272 whole entry): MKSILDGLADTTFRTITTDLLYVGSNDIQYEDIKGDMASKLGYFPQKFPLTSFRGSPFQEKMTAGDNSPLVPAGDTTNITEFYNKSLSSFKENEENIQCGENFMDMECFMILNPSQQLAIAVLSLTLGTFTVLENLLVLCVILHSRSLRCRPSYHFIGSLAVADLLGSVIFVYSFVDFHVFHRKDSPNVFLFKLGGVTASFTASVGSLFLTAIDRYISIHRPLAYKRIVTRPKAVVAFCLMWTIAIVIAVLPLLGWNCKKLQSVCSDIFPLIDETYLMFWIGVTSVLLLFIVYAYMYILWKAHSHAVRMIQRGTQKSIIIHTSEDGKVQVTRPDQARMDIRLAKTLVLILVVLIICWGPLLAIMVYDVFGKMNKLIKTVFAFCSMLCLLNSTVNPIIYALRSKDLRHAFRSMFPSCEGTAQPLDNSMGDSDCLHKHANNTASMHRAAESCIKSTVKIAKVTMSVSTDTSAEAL
Sequence of Cytochrome P450 3A4 (P08684 whole entry): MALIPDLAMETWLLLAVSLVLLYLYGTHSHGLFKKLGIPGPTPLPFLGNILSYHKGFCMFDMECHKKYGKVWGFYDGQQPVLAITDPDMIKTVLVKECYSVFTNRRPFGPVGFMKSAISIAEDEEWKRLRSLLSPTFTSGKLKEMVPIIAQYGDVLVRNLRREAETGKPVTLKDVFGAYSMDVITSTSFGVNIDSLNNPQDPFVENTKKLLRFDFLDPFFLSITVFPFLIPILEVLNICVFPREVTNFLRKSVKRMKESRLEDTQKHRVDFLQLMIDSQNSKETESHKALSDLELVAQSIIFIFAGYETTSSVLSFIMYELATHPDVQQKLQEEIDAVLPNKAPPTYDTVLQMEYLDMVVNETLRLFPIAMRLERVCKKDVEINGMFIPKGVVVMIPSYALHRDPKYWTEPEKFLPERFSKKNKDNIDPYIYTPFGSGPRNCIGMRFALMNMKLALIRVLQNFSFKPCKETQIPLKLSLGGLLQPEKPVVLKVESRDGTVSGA
Sequence of Cytochrome P450 2D6 (P10635 whole entry): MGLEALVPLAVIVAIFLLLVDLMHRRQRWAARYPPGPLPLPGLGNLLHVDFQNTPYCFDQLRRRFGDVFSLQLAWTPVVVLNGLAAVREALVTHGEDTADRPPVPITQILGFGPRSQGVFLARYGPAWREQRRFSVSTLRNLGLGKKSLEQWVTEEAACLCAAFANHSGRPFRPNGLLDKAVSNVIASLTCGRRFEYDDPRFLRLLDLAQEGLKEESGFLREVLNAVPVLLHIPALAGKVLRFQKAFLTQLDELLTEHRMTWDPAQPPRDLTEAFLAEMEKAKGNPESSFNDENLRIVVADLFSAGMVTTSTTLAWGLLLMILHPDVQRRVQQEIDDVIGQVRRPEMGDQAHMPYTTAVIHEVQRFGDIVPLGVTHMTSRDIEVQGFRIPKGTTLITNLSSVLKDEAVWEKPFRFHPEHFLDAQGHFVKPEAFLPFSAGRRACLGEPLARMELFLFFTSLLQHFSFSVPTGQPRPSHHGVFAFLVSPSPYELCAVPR
Sequence of Cytochrome P450 2C9 (P11712 whole entry): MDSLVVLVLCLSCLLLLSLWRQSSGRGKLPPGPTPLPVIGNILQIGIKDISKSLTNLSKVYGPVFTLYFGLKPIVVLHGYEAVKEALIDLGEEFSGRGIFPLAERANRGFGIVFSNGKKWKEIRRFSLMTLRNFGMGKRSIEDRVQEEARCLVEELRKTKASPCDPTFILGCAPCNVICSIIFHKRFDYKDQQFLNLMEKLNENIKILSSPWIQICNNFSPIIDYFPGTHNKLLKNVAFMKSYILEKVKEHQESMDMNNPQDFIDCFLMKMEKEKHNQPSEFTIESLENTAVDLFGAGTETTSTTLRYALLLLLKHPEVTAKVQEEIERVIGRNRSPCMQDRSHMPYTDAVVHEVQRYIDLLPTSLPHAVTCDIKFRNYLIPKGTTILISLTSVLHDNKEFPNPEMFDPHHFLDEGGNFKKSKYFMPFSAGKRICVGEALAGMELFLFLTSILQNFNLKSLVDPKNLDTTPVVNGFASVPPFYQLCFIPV
Sequence of Cytochrome P450 2C19 (P33261 whole entry): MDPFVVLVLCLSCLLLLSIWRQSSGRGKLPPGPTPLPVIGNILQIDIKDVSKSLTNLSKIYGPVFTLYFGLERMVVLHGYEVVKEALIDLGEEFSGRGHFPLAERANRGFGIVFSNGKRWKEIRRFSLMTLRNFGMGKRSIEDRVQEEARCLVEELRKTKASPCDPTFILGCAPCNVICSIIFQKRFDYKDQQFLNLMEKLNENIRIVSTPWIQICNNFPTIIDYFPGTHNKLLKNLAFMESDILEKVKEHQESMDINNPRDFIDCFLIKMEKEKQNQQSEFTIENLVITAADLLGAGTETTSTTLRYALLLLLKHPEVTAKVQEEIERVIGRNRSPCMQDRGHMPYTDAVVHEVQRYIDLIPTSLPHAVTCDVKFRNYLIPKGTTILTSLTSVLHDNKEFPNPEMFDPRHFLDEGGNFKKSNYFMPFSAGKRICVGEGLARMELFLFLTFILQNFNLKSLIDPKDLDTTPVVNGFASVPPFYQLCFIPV

SMILES: CN1CC[C@]23c4c5ccc(O)c4O[C@H]2[C@@H](O)C=C[C@H]3[C@H]1C5 [MORPHINE]
- Activity (Rattus norvegicus [1]): Active
- Activity (Rattus norvegicus [2]): Toxic

SMILES: CC(C)(C)[C@@H](CO)NC(=O)c1nn(-c2c[n+]([O-])ccn2)c2c1C[C@@H]1C[C@H]21 [OLORINAB]
- Activity (Rattus norvegicus [3]): Non-Toxic
- pIC50 [4]: < 4.52
- pIC50 [5]: < 4.52
- fraction unbound [6]: 0.1 to 0.2
- pIC50 (Cytochrome P450 2C19): < 4.30
- Activity (Rattus norvegicus [7]): inactive
- pIC50 (Cytochrome P450 2D6): < 4.30
- fraction unbound [8]: 0.1 to 0.2
- pIC50 (Cytochrome P450 2C9): < 4.30
- Activity (Rattus norvegicus [9]): inactive
- half-life [10]: > 1 h
- ED50 (Rattus norvegicus [11]): 2.3 mg/kg
- Activity (Rattus norvegicus [12]): inactive
- solubility thermodynamic [13]: 2000 µg/mL (≈ 5.6 mM)
- Activity (Rattus norvegicus [14]): Non-Toxic
- Activity (Rattus norvegicus [15]): Non-Toxic
- Activity (HepG2): Non-Toxic
- fraction unbound [16]: 0.1 to 0.2
- Kp at 2 h [17]: 0.04
- Activity (Salmonella typhimurium [18]): Non-Toxic
- Stability [19]: Stable
- Activity (Rattus norvegicus [20]): Non-Toxic
- inhibition (INH) (Rattus norvegicus [21]): Non-Toxic
- pIC50 (Cytochrome P450 3A4): < 4.30
- Emax [22]: 100%
- fraction unbound [23]: 0.1 to 0.2
- half-life [24]: > 1 h
- pEC50 (Cannabinoid receptor 1): 4.52 to 5.00
- pIC50 (Cytochrome P450 1A2): < 4.30
- Activity (Rattus norvegicus [25]): Active
- pEC50 (Cannabinoid receptor 2 [26]): 8.12
- Activity (Salmonella typhimurium [27]): Non-Toxic
- Activity [28]: 106%
- Activity (Rattus norvegicus [29]): Toxic
- Activity (Rattus norvegicus [30]): inactive
- fraction unbound [31]: 0.1 to 0.2
- half-life [32]: > 1 h
- Emax (Cannabinoid receptor 2 [33]): 106%
